Published values pooled from the literature.
Effect on: cell growth or viability

| SMILES | cell line | technique | concentration | time | quantity | value |
| --- | --- | --- | --- | --- | --- | --- |
| CC(=O)Nc1cccc(-n2c(=O)n(C3CC3)c(=O)c3c(Nc4ccc(I)cc4F)n(C)c(=O)c(C)c32)c1 | SW-620 | resazurin | 1.56 nM | 72 h | viability | 56.3% |
| C[C@H](Nc1ccc2c(c1)OCCn1cc(N3C(=O)OC[C@H]3C(F)F)nc1-2)C(N)=O | HCC1954 | – | – | 5 days | EC50 | 108 nM |
| C/C(=N\NC(=O)c1cccc(S(=O)(=O)N2CCN(C)CC2)c1)c1cc(Cl)ccc1O | TF-1a | resazurin | – | 96 h | EC50 | 1260 nM |
| CC1(C)C(=O)NC2=C1C(=O)C(=O)c1ccccc12 | FaDu | – | – | 72 h | IC50 | 4.2 µM |
| N[C@H]1CC[C@H](N[C@@H]2C[C@H]2c2ccccc2)CC1 | TF-1a | resazurin | – | 96 h | EC50 | 0.09 nM |
| COc1cc(Nc2nccc(-c3cnn4nc(OC)ccc34)n2)cc(C(F)(F)F)c1 | SK-MEL3 | ATP luminescence | – | – | IC50 | 1.6 µM |
| CN(C)CC[C@@H](c1ccc(Cl)cc1)c1ccccn1 | FaDu | – | – | 72 h | IC50 | > 20 µM |
| Nc1ccn([C@@H]2O[C@H](CO)[C@@H](O)[C@@H]2O)c(=O)n1 | FaDu | CCK-8 | 40 nM | 96 h | inhibition | 50% |
| CC(C)C[C@H](NC(=O)[C@H](Cc1ccccc1)NC(=O)c1cnccn1)B(O)O | SAOS-2 | ATP luminescence | – | – | IC50 | 0.025 µM |
| CN1CCN(C(=O)[C@H](CCCN[C@@H]2C[C@H]2c2ccc(F)cc2)NC(=O)c2ccc(-n3ccnn3)cc2)CC1 | TF-1a | resazurin | – | 96 h | EC50 | 31.1 nM |
| C[C@]12CC[C@@H]3c4ccc(O)cc4CC[C@H]3[C@@H]1CC[C@@H]2O | CAPAN-1 | ATP luminescence | – | 72 h | EC90 | 213 µM |
